# UBC13 inh = UBC13 polyubiquitin chain formation inhibitors, primary screen, biochemical, TR-FRET, uHTS | Ubiquitin-conjugating enzyme E2 N (Homo sapiens), P61088 | inhibition, % at 20 µM | 330,000 tested, 0.47% active | AID 485273, 2010; in the data active means inhibition above about 45%, passing the limit was not always enough
# IDE cell activ = human IDE activators in live cells, primary screen, fluorescence polarization, HEK cells, FAbeta-B substrate; Insulin-degrading enzyme (Homo sapiens), P14735; FAbeta-B cleavage; 0% vehicle, 100% cell-free pure enzyme wells; activation, % at 5.96 µM; 340,000 tested, 0.073% active; AID 493087, 2011;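 active means activation above the mean of all tested compounds plus 3 SD, set per screening campaign, cut at about 17% in these data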
# PHOSPHO1 inh = PubChem AID 1565. recombinant PHOSPHO1, absorbance phosphatase assay. inhibition, % at 13.3 µM. 290,000 tested, 1.1% active; in the data active means inhibition above about 60%
# Target sequence (Q8TCT1 whole entry, looked up): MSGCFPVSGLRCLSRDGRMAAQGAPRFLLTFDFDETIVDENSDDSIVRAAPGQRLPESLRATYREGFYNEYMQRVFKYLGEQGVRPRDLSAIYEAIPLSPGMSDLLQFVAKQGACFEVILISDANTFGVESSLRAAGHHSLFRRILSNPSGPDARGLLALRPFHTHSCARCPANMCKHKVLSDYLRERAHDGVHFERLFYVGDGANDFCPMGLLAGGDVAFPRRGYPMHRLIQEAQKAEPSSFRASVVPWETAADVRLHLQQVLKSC
# procasp3 activ = activators of human procaspase-3 D3A mutant, primary screen, biochemical, absorbance, PC-3 D3A mutant, single concentration; Caspase-3 (Homo sapiens), P42574; recombinant procaspase-3 D3A, Ac-DEVD-pNA absorbance 405 nm; activation, % at 8.5 µM; 330,000 tested, 0.11% active; AID 463141, 2010;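 active means activation above the mean of all tested compounds plus 3 SD, cut at about 21% in these data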;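 further: 0% = DMSO alone and 100% = DMSO wells spiked with extra 5 µM PC-3 D3A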
#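 Compound: 8.5 µM single point, 0.8% DMSO / Material: Autoprocessing-dead procaspase-3 D3A mutant enzyme / Timing: 1 h preincubation plus 2 h reaction at 25 °C / Medium: Zinc-free HEPES/NaCl buffer with 0.01% Triton X-100 at pH 7.4 / Technique: 405 nm absorbance of p-nitroaniline, reads at 0 and 120 min / Repeats: one well per compound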
# IDE cell inh = human IDE inhibitors in live cells, primary screen, fluorescence polarization, HEK cells, FAbetaB substrate; Insulin-degrading enzyme (Homo sapiens), P14735; FAbetaB cleavage; inhibition, % at 5.59 µM; 320,000 tested, 0.41% active; AID 434962, 2010;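 active means percent inhibition above the average of all tested compounds plus 3 SD, set per screening campaign, cut at about 16% in these data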;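 further: IDE supplied by intact live HEK cells; FP after avidin binding of uncleaved biotin substrate so inhibition keeps polarization high; 0% = DMSO wells and 100% = 60 µM reference IDE inhibitor Ii1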
# proCasp7 act = procaspase-7 activators, primary screen, counter-screen for procaspase-3 activator project, biochemical, absorbance, HTS, human; AID 463210, 2010; recombinant procaspase-7, Ac-DEVD-pNA absorbance 405 nm; D23A/D198A/D206A triple mutant, cannot self-cleave; scale: DMSO 0, 5 µM enzyme 100; activation, % at 8.5 µM; 330,000 tested, 0.093% active;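 active means percent activation above the screen-wide mean plus 3 SD, cut at about 25% in these data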
# Target sequence (P55210 whole entry D23A/D198A/D206A): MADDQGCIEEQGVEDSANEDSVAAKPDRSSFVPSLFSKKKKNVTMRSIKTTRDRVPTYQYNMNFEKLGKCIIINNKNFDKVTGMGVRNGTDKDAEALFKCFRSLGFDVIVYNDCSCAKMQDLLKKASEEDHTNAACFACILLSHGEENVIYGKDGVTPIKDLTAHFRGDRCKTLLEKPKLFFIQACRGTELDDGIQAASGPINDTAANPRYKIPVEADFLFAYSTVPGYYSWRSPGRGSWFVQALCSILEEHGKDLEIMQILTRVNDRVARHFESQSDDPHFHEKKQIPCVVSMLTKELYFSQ
#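 Assay system – Uncleavable procaspase-7 mutant enzyme · Quantity – 2 µM procaspase-7 mutant as dispensed · Times – 1 h preincubation, 2 h reaction · Dosing – single nominal 8.5 µM compound dose, 0.8% DMSO final · Buffer or medium – Zinc-free 50 mM HEPES buffer, pH 7.4, with NaCl and Triton X-100 · Detection – Epi-absorbance of released pNA at 405 nm, two timepoints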
# An asterisk follows results filed as active; . = not tested or not shown. Hits are enriched below; roughly 1.9% of the tested compounds scored in any of these assays.
SMILES,UBC13 inh,IDE cell activ,PHOSPHO1 inh,procasp3 activ,IDE cell inh,proCasp7 act
c1c2c(cc3sc(N4CCOCC4)nc13)OCO2,-1,-1,93*,-2,2,-9
CCCN1CCN(C(=O)C2CCN(S(=O)(=O)c3c(C)noc3/C=C/c3ccc(C)cc3)CC2)CC1,20,3,22,2,-4,6
O=C(NCCSCc1ccco1)Nc1ccccc1,4,6,74*,5,2,-2
COc1cccc(C2=NOC(C(=O)NCc3ccccn3)C2)c1 (stereo unspecified),0,6,60*,-9,1,-14
CCOC(=O)c1c(C)[nH]c(C)c1C(=O)CSc1nnc(-c2ccncc2)n1C,0,-2,81*,1,-3,2
CNC(=O)c1cc(C(=O)c2ccc(F)cc2C(F)(F)F)c[nH]1,4,2,29,15,-7,6
CNC(=S)N/N=C/c1ccc(N(C)C)cc1,-10,4,61*,-8,-1,-1
COc1cccc(N2CCN(c3ncnc4c3[nH]c3ccccc34)CC2C)c1 (stereo unspecified),14,.,-1,-7,25*,7
Cc1ccc2c(c1)C1CN(C)CCC1N2C(=O)COc1ccc(N(C)C(=O)C(C)(C)C)cc1 (stereo unspecified),5,7,23,15,0,0
CCOC(=O)c1ccc(-n2c(N)c(C(=O)NCC3CCCO3)sc2=S)cc1 (stereo unspecified),0,0,76*,-7,0,-6
c1coc(Cn2c(SCc3nc4ccccc4[nH]3)nnc2-c2cnccn2)c1,-14,4,90*,-3,-5,-6
C#CCOCCOCCOCCNc1nc(N2CCN(C(=O)[C@H](CCCCN)n3cc(CCCC)nn3)CC2)nc(N2CCN(C(=O)[C@H](Cc3ccc(O)cc3)n3cc(CCO)nn3)CC2)n1,90*,7,-6,-8,5,14
O=[N+]([O-])c1cc2c(cc1/C=N/n1c(-c3ccccc3)n[nH]c1=S)OCO2,14,1,106*,-1,3,-9
Cc1ccc(C)c(-n2c(N)c(C(N)=O)sc2=S)c1,-13,4,.,10,-11,12
CN1CCN(CCCNC(=O)c2cc3c(-c4ccc(Cl)cc4)nn(C)c3s2)CC1,46*,4,-19,2,4,1
COc1ccc(C(=O)NC(=O)COC(=O)C2CC2C)cc1 (stereo unspecified),3,1,.,0,-3,10
Cc1cc(C(=O)NN)c(C)o1,-6,8,61*,0,-5,6
O=C(NCc1ccc(F)cc1)c1ccc(CNc2c(N3CCOCC3)c(=O)c2=O)cc1,-4,-4,61*,-12,-2,7
Cc1ccc(-c2cn3c(=S)[nH]nc3s2)cc1,6,-14,68*,-27,5,-22
CN1CCN(c2ccc(NC(=O)c3ccc(Oc4ccccc4)cc3)cc2)CC1,21,-2,13,5,7,-8
O=C(O)C1Nc2c(cccc2C(F)(F)F)C2C=CCC12 (stereo unspecified),.,.,-7,.,.,.
Cc1cc(C)c(OCC(=O)N2CC=C(c3ccccc3)CC2)c(C)c1,-2,3,28,3,-2,-5
CSCCC(NC(=O)c1cccc(S(=O)(=O)N2CCN(C(C)=O)CC2)c1)c1nc2ccccc2[nH]1 (stereo unspecified),.,1,.,.,.,.
CCOC(=O)CNC1CC(=O)N(c2ccc(Br)cc2)C1=O (stereo unspecified),-4,0,.,-7,-2,-5
COCCn1c(C)cc(C2=NNC(=Nc3ccccc3)SC2)c1C,-10,3,102*,6,-1,-8
SMILES,UBC13 inh,IDE cell activ,PHOSPHO1 inh,procasp3 activ,IDE cell inh,proCasp7 act
O=c1c(C(c2ccc(O)cc2)c2c(O)nc3n(c2=O)CCCS3)c(O)nc2n1CCCS2,-16,2,65*,-8,1,0
N/C(=N\O)c1ccc(Cl)cc1Cl,-1,7,6,9,10,6
Cc1cc(C)n(CCN(C)C(=O)C2CCC(=O)N(CCc3cccc(F)c3)C2)n1 (stereo unspecified),-5,5,64*,-4,1,5
COc1ccc2ccccc2c1C1CC(=O)N2CN(C3CCCCC3)CSC2=C1C#N (stereo unspecified),-20,-4,50,-24,2,-18
CCOC(=O)C1=C(C)Nc2ccccc2N=C1NC(=O)c1cc(C)on1,-16,8,.,0,-4,0
C=CCNc1sc(C(=O)c2ccccc2)c(N)c1-c1nc2ccccc2s1,-33,1,98*,-17,2,-15
COc1ccc(OCCCC(=O)OCC(=O)c2ccc3c(c2)NC(=O)CO3)cc1,0,4,.,11,5,0
Cc1ccccc1C(=O)NNC(=S)NC(=O)c1ccc(Cl)cc1Cl,-16,-4,100*,-2,-1,-21
Cc1cc(-c2n[nH]c(=S)o2)c(C)n1-c1ccccc1,-7,.,101*,-9,1,-15
CN1c2ccsc2C(O)=C(C(=S)Nc2ccccc2)S1(=O)=O,-1,4,94*,-18,0,-14
Cc1cccc(NNC(=O)C2CCC2)c1,-2,1,-4,-11,8,-1
COc1ccc(N(C(=O)c2ccc(S(=O)(=O)N3CCCC3)cc2)C2C=CS(=O)(=O)C2)cc1 (stereo unspecified),-9,1,43,1,1,0
CN(C(=O)c1ccccc1Cl)c1ccccc1C(=O)NCc1ccccc1,3,0,61*,-3,2,-5
C#CCOCCOCCOCCNc1nc(N2CCN(C(=O)[C@H]([C@@H](C)CC)n3cc([C@@H](N)Cc4ccc(O)cc4)nn3)CC2)nc(N2CCN(C(=O)[C@H](Cc3cc4ccccc4[nH]3)n3cc([C@@H](N)C(C)CC)nn3)CC2)n1 (stereo partly specified),78*,.,16,4,16,2
Cc1ccc(/C=N/Nc2nncc(-c3ccccc3)n2)o1,-9,.,23,10,6,-3
COc1ccc(C[C@H]2CN3C(=NC[C@@H]3Cc3ccccc3)N2C[C@H](C)NC(=O)CCC2CCCCC2)cc1,17,.,22,.,.,.
COc1cccc(/C=C2\SC(=O)N(CC(=O)NC3C=CS(=O)(=O)C3)C2=O)c1 (stereo unspecified),-3,5,50,-9,0,-11
Cc1nc2ccc(NC(=O)c3cc(S(=O)(=O)N(C)c4ccccc4)ccc3Cl)cc2s1,.,1,2,-8,5,9
COc1ccc(-c2nc(CS(=O)CC(=O)NC3CCCC3)c(C)o2)cc1 (stereo unspecified),-8,5,70*,3,1,-5
Cc1ccc(N2CC(C(=O)NCCN3CCOCC3)CC2=O)cc1C (stereo unspecified),-1,4,32,-2,1,-5
O=[N+]([O-])c1ccc(Sc2n[nH]c(-c3ccc(Cl)cc3Cl)n2)nc1,-15,4,67*,-9,2,3
